Sampled rows, rich in hits. Any-hit rate of the full collection: about 4.9%.
STAT1 blocker = STAT1 signaling inhibitors, primary screen, cell-based, HTS, luciferase reporter. NIH 3T3 STAT1-luciferase reporter, IFN-gamma, luminescence. inhibition, % at 5.5 µM. actives 0.35% (n = 200,000). AID 920, 2007;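 active means inhibition above a set limit, the mean inhibition across all tested compounds plus 3 SD, cut at about 34% in these data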
APP 5'UTR act = activators of APP 5'UTR luciferase reporter, primary screen, SH-SY5Y cells; activation, % at 2 µM; SH-SY5Y APP 5'UTR luciferase reporter, luminescence; zero percent = DMSO vehicle wells; AID 1276, 2008; actives 1% (n = 190,000);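 active means activation above a set limit, based on mean plus 3 SD of controls, cut at about 140% in these data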
STAT3 inh = IL-6 driven STAT3 reporter inhibitors, primary screen, U3A cells, luciferase, luminescence, MLSCN library. IL-6 STAT3-luciferase reporter; host cell line lacks STAT1. inhibition, % at 5.5 µM. actives 0.89% (n = 190,000). AID 862, 2007;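 active means inhibition above the mean inhibition across all screened compounds plus 3 SD, cut at about 44% in these data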
STAT3 activator = IL-6 driven STAT3 reporter potentiators, primary screen, U3A cells, luciferase, luminescence, MLSCN library; IL-6 STAT3-luciferase reporter; 100% = signal with IL-6 EC80 alone; activation (% of control), % at 5.6 µM; actives 0.91% (n = 190,000); AID 871, 2007;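 active means activation above the screen-wide mean of compound activation plus 3 SD, cut at about 130% in these data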
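Test system: STAT3-luciferase reporter U3A cells; Detection: reporter luminescence signal; Times: 1 h compound pre-exposure, 6 h IL-6 stimulation, 37 °C; Benchmarks: IL-6-only high control; Also added: IL-6 stimulus at 33 ng/mL final.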
STAT1 activator = STAT1 signaling activators, primary screen, cell-based, HTS, luciferase reporter. NIH 3T3 STAT1-luciferase reporter, IFN-gamma, luminescence; 100% = IFN-gamma alone, no compound. activation (% of control), % at 5.5 µM. actives 2.6% (n = 200,000). AID 932, 2007;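 active means activation above the screen-wide mean activation plus 3 SD, cut at about 130% in these data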
NF-kB neuron act = activators of NF-kB expression in neurons, primary screen, cell-based, HTS; human neuronal cells, NF-kB reporter expression; active compounds read high; fold change at 12.5 µM; actives 1.6% (n = 190,000); in the data active means fold change above about 3.3
Large screens that a line does not name were inactive.

CC(Sc1nnc(-c2cccs2)n1-c1ccccc1)C(=O)NCc1ccc2c(c1)OCO2 (configuration not stated)	none
COc1ccc(Cl)cc1NC(=S)NNC(=O)c1cccs1	none
CC(=O)c1cccc(NC(=O)c2ccc(-c3ccccc3[N+](=O)[O-])o2)c1	NF-kB neuron act 4
CN(C)c1ccc(N/C=C/C(=O)c2ccccc2)cc1	STAT1 blocker 44.8, STAT3 inh 84.1
Clc1ccc(/C(Cc2nc3ccccc3[nH]2)=N\Nc2ccccc2)cc1	STAT1 activator 136
COc1ccc(C(=O)NC(=S)N2CCNC(=O)C2)cc1Br	none
Cc1ccc(NC(=O)ON=C2CCCC2)cc1	STAT1 activator 130
CCn1c(CNc2ccc(Cl)cc2)nnc1SCC#N	none
COC(=O)c1cc(COC(=O)c2nc3nccc(C)n3n2)oc1C	none
CCNC(=S)N/N=C/c1cc(C)n(-c2ccc(Cl)cc2)c1C	STAT1 activator 144.3
O=C(Nc1ccccc1)C1Cc2ccccc2CN1C(=O)c1ccco1 (configuration not stated)	STAT3 activator 140.7, STAT1 activator 130.1
O=C(Nc1ccc(-c2cn3ccsc3n2)cc1)C1CCCC1	NF-kB neuron act 4
Cc1cc(/C=N/NC(N)=S)c(C)n1-c1ccc(Cl)c(Cl)c1	NF-kB neuron act 7.81
C#CCNC(=O)C1=C[C@H](c2coc3ccccc3c2=O)[C@@H](CCCO)[C@H](OCC)O1	none (no result: STAT3 inh, STAT3 activator)
CCOc1ccc2nc(NC(=O)Cc3cccs3)sc2c1	STAT1 activator 128.9
CC(=O)c1c(C)nc2sc3c(=N)n(N)cnc3c2c1-c1ccc(Cl)cc1	none
S=C(NCc1ccco1)N1CCC(c2nc3ccccc3o2)CC1	none
Clc1cccc(N2CCN(Cc3nnc(-c4ccccc4)o3)CC2)c1	none
c1ccc(-c2noc(-c3ccco3)n2)nc1	APP 5'UTR act 192.1, STAT1 activator 136.8
CNC(=O)NC(=O)C(C)OC(=O)c1c2c(nc3ccccc13)/C(=C/c1cccs1)CC2 (configuration not stated)	STAT1 activator 129.5
Cc1ccc2nc(-c3ccc(N4C(=NC(=O)CCC(=O)O)SC5CS(=O)(=O)CC54)cc3)sc2c1 (configuration not stated)	STAT1 activator 134.4
Clc1ccc(-c2nc(Cc3ccccc3)no2)cc1	none
Cc1[nH]n(-c2ccc([N+](=O)[O-])cc2)c(=O)c1N=Nc1nc2ccccc2s1	STAT3 activator 163 (no result: NF-kB neuron act)
CCOC(=O)C1CCN(Cc2ccc(O)c3ncccc23)CC1	NF-kB neuron act 10.1
Cc1cccc(N2NC(=O)/C(=C/c3ccc(-c4ccc(Cl)c(C(=O)O)c4)o3)C2=O)c1	NF-kB neuron act 3.94
Cc1ccc(NC(=O)c2c(Cl)nc3ccccn23)cc1	STAT1 activator 139.4
Cc1ccccc1OCc1nc(-c2ccccc2)no1	STAT1 activator 136.9
CNc1nc(N(C)C)nc(N(C)C)n1	STAT3 activator 136
CC(Cl)c1cc(-c2ncc(C(F)(F)F)cc2Cl)no1 (configuration not stated)	none
FC(F)(F)c1ccc(Oc2ccc(Cl)cc2Br)nc1	none
Cc1ccc(N2CCOCC2)c2c1C(=O)c1ccccc1C2=O	none
COc1ccc(-c2csc(C)n2)cc1OC	none
CN1CCC(N(C)C(=O)CNC(=O)c2ccc(C(C)(C)C)cc2)CC1	none
Cc1c(C(=O)Nc2ccc3c(c2)OCO3)sc2ncn(CC(=O)N3CC(C)CC(C)C3)c(=O)c12 (configuration not stated)	none (no result: APP 5'UTR act)
O=C(O)c1cccc(NC(=S)N/N=C/c2cccc(O)c2)c1	STAT1 blocker 43.4, STAT3 inh 60.1
Cc1cc(=O)[nH]c(SCn2nnc3ccccc3c2=O)n1	none
CC/C(=N\NC(=O)c1ccoc1C)c1ccc(C)o1	STAT1 activator 130
COC(=O)Nc1nc(-c2ccccc2)c(C(=O)c2ccc(Cl)cc2)s1	none
c1ccc(-c2nc(-c3ccco3)cs2)nc1	STAT1 activator 130.5
Cc1cc(C(=O)Nc2ccc3c(c2)OCCO3)co1	APP 5'UTR act 138, NF-kB neuron act 4.7
NC(=O)c1cccnc1Nc1cccc(F)c1	none
C=CCNC(=O)c1c(Cl)cnn1-c1ccc(C)cc1	STAT1 activator 138.7
Cc1nn(-c2ccc(F)cc2)c(Cl)c1/C=N/NC(=O)c1cccs1	STAT1 activator 141.9
O=C(CSc1nnc(SCc2ccccc2)s1)N/N=C/c1c[nH]c2ccccc12	none
Cc1cccc(NC(=O)CN(c2ccc(F)cc2)S(C)(=O)=O)c1	none
Cc1cc(C)n(C(=O)C23CC4CC(CC(C4)C2)C3)n1	none
c1ccc2[nH]c(-c3ccncc3)nc2c1	none
O=C(NCCSc1ccccc1)c1ccccc1Cl	STAT1 activator 140.8, NF-kB neuron act 4.71
NC1=NN=C(c2ccc3c(c2)OCCO3)CS1	STAT1 blocker 49.1, STAT3 inh 65.6
COc1ccccc1-c1nc(-c2ccc(Br)o2)no1	APP 5'UTR act 218.1, STAT3 activator 159.0, STAT1 activator 157.0, NF-kB neuron act 6.73
O=C(Nc1ccc2c(c1)oc1ccccc12)N1CCOCC1	STAT1 activator 140.4, NF-kB neuron act 3.81
CN1CCc2c(sc3c2C(=O)NC(c2ccco2)N3)C1 (configuration not stated)	none
CCOC(=O)c1ccc(N=Nc2c(C)c(C#N)c(O)[nH]c2=O)cc1	APP 5'UTR act 135.3, NF-kB neuron act 3.56
Cc1cc(C(=O)Nc2nc(C)c(C(=O)N(C)C)s2)ccc1[N+](=O)[O-]	STAT1 activator 150.2
O=C(COC(=O)c1ccc([N+](=O)[O-])s1)NCc1ccccc1	none
O=C(Nc1ccc2c(c1)OCO2)c1cc2nc(C3CC3)cc(C(F)(F)F)n2n1	none
Cc1ccc(C(=O)Nc2ccncc2)o1	none
CN(c1nc(-c2ccc(Br)cc2)cs1)C1CCS(=O)(=O)C1 (configuration not stated)	STAT1 activator 130
Cc1cccc(NC(=O)c2cnc3scc(C)n3c2=O)c1	STAT1 activator 128.6
c1ccc(-c2csc(Nc3ccc4c(c3)OCCO4)n2)cc1	APP 5'UTR act 186.6, STAT1 activator 138.6, NF-kB neuron act 4.82
CC/C(=N\NC(=O)c1csc(C)c1C)c1cccs1	STAT1 activator 138, NF-kB neuron act 5.2
Cc1ccc(NC(=O)c2cc(Cl)nc3ccccc23)cc1	none

Compound activity deposited in PubChem by several laboratories.
